MMP-13 inhibitor – human MMP13 inhibitors, primary screen, biochemical, FRET peptide cleavage; Collagenase 3 (Homo sapiens), P45452; MMP-13 fTHP FRET cleavage, Mca fluorescence; inhibition, % at 4 µM; 65,000 tested, 0.07% active; AID 570, 2006;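 active = inhibition above the mean of compound-free control plate wells plus 3 SD, cut at about 14% in these data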;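 also: 0% = DMSO wells and 100% = wells with reference MMP-13 inhibitor after basal subtraction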
JNK3 blocker – JNK3 kinase activity inhibitors, primary screen, biochemical, human, purified enzyme. Mitogen-activated protein kinase 10 (Homo sapiens), P53779. HTS. inhibition, % at 8 µM. 60,000 tested, 0.61% active; in the data active = inhibition above about 17%;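 also: 0% = DMSO and 100% = reference inhibitor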
Target sequence (P53779 whole entry, looked up): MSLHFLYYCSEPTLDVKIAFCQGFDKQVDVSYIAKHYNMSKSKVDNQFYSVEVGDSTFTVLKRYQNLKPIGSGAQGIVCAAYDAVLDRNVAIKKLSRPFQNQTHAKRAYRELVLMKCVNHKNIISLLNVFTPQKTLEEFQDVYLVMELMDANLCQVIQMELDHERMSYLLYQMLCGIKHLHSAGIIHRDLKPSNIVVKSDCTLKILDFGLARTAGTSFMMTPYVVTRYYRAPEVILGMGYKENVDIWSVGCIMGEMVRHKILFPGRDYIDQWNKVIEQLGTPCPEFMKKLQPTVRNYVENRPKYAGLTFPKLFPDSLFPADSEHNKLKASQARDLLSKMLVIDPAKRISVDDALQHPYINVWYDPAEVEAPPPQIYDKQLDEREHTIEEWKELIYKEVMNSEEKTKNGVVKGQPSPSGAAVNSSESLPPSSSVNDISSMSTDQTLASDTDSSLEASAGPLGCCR
HePTP inh – inhibitors of human HePTP phosphatase, primary screen, biochemical, absorbance, leukemia target; Tyrosine-protein phosphatase non-receptor type 7 (Homo sapiens), P35236; recombinant HePTP phosphatase activity, OD absorbance; inhibition, % at 20 µM; 110,000 tested, 0.64% active; in the data active = inhibition above about 50%;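 also: plate controls were vehicle for no effect and reference inhibitor for full effect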
HEK293 NFkB inh – inhibitors of PMA/ionomycin-induced NF-kB reporter, primary screen, antigen receptor NF-kB inhibitor project, cell-based, HEK-293 luciferase reporter, luminescence | HEK-293 NF-kB luciferase reporter | inhibition, % at 3 µM | 62,000 tested, 0.21% active | AID 465, 2006;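 active = inhibition above the mean of all tested compounds plus 3 SD, cut at about 40% in these data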;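 also: 0% = stimulated DMSO wells and 100% = 10 µM reference inhibitor 5653914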
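System – HEK-293 cells with stable firefly luciferase reporter driven by four HIV NF-kB elements · Doses – one dose, 3 µM · Schedule – 1 h compound pre-incubation, 16 h PMA/ionomycin at 37 °C · Technique – luminescence from luciferase substrate reagent · Measure – percent inhibition normalized per plate to DMSO and reference-inhibitor controls · Replicates – tested once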
The depositor's hits bear a star; nt = no result shown; ! = not active in a repeat. Most compounds without a hit are left out; they make up all but 0.93% or so of the library.

SMILES	MMP-13 inhibitor	JNK3 blocker	HePTP inh	HEK293 NFkB inh
O=C1CC2c3ccccc3C1C1C(=O)N(c3ccccc3)C(=O)C21 (centres undefined)	nt	nt	103.3*	nt
CCn1c(SCC(=O)c2cc(C)n(CC3CCCO3)c2C)nc2ccccc21 (centres undefined)	-16.8	-3.1	11.7	8.8
COc1cccc(NC(=O)CN(c2ccc(Cl)cc2)S(C)(=O)=O)c1	nt	nt	2.9	nt
O=C(Nc1ccc(C2CCCCC2)cc1)C1=C(O)CCn2c1nc1ccccc12	nt	nt	-1.6	nt
Cc1ccc(-n2[nH]c(=O)c(/C=c3/c(C)c(C#N)c4nc5ccccc5n4c3=O)c2O)cc1C	nt	nt	102.2*	nt
COC(=O)c1c(NC(=O)Cc2ccccc2)sc(C)c1C	nt	nt	7.3	nt
Cc1cc(C)cc(NC(=O)COc2cc(C)c(Cl)c(C)c2)c1	nt	nt	6.1	nt
O=C1/C(=C/c2ccc(-c3ccc([N+](=O)[O-])cc3)o2)SC(=S)N1Cc1ccco1	nt	nt	63.6*	nt
CCOC(=O)c1ccc2[nH]c3c(c2c1)CCCCC3=O	-1.5	23.7*	0.3	-9.1
CC(C)=CCCC(C)CC1OCC(C)O1 (centres undefined)	nt	nt	-12.6	nt
C=C(C)COc1ccc(-c2[nH]ncc2Oc2cccc(OC)c2)c(O)c1	-5.7	2.6	3.4	3.8
CCCc1nc(SCC(=O)Nc2cc(C)on2)c2ccccc2n1	-0.5	20.6*	-1.3	22.5
COC(=O)c1ccc(Cl)c(NC(C)=O)c1	-1.2	5.1	-3.2	4.7
CCOC(=O)c1ccccc1N1C(=O)C=CC1=O	nt	nt	4.7	nt
O=C(Nc1nncs1)c1ccc(N2C(=O)C3C4C=CC(C4)C3C2=O)cc1 (centres undefined)	1.6	17.4*	1.8	-5.7
COc1cccc(OCCn2cc(/C=C3/SC(=S)NC3=O)c3ccccc32)c1	nt	nt	5.1	nt
O=C(O)c1ccc(-n2c(O)c(/C=C3\C=Nc4ccccc43)sc2=S)cc1	nt	nt	57.4*	nt
Cc1ccc2oc(-c3ccc(NC(=O)c4ccc(-c5ccc(Cl)cc5)o4)cc3O)nc2c1	nt	nt	93.7*	nt
O=C(NC(=S)NNc1nc(-c2ccccc2)cs1)c1cc2ccccc2oc1=O	nt	nt	99.0*	nt
O=C(O)c1nn2c(C(F)(F)F)c3c(nc2c1Cl)-c1ccccc1CC3	nt	nt	69.6*	nt
CC1(C)Oc2ccc3ccc(=O)oc3c2-c2cn[nH]c21	-6.0	25.5*	nt	13.1
C=CC(=O)Nc1ccc2c(c1Oc1ccc(C(C)(C)C)cc1)C(=O)c1ccccc1C2=O	nt	nt	9.4	nt
Nc1cc(-c2cccc(Br)c2)nn1Cc1ccc(Cl)cc1	nt	nt	3.7	nt
CCCCOc1ccc(C(=O)Nc2cccc(NC(=O)c3ccccc3Cl)c2)cc1	nt	nt	9.5	nt
Nc1ccc(C(=O)NCCNCCNC(=O)c2ccc(N)cc2)cc1	nt	nt	-5.3	nt
SMILES	MMP-13 inhibitor	JNK3 blocker	HePTP inh	HEK293 NFkB inh
Cc1ccc2c(c1)C1C=CCC1C(C(=O)O)N2 (centres undefined)	10.9	-8.2	102.4*	0.1
O=C(Nc1ccc(Cl)cc1)c1cccc(S(=O)(=O)NCc2ccccc2)c1	nt	nt	9.5	nt
Nc1nc(-c2ccccc2)cc(N2CCOCC2)n1	nt	nt	105.5*	nt
CCN(CC)c1ccc(N2C(=O)/C(=C/c3ccc(C(=O)OC)cc3)SC2=S)cc1	nt	nt	7.2	nt
COC(=O)c1ccc(NC(=O)Cn2nc(C)c3ccccc3c2=O)cc1	nt	nt	69.2*	nt
O=C1NC(=Nc2cccnc2)S/C1=C\c1cccc(F)c1	nt	nt	65.7*	nt
O=C(COc1ccccc1[N+](=O)[O-])Nc1ccc(-c2nc3ncccc3o2)cc1	nt	nt	65.0*	nt
O=C1NC(=S)S/C1=C/c1ccc(O)c(Br)c1	nt	nt	103.6*	nt
Clc1ccc(COn2nnc3ccccc32)c(Cl)c1	1.8	7.7	6.1	45.3*
CCc1c(C)sc(NC(=O)CCc2ccc(OC)cc2)c1C(=O)OC	nt	nt	103.7*	nt
CC(=O)NC1=NC(=O)/C(=C/c2ccc(C)cc2)S1	nt	nt	6.7	nt
CCOc1cc(C2NC(=O)NC(C)=C2C(=O)OCc2ccccc2)ccc1O (centres undefined)	-3.6	19.2*	5.5	10.8
N#C/C(=C/c1c(F)cccc1Cl)C(=O)Nc1ccc(Cl)cc1	nt	nt	-14.3	nt
CC(C)c1ccc(/C=C/C(=O)Nc2ccc(C(N)=O)cc2)cc1	nt	nt	103.6*	nt
COc1cc(C2NC(=O)NC(C)=C2C(=O)OCc2ccccc2)ccc1O (centres undefined)	-1.6	20.1*	0.4	-0.5
C=CCN1C(=O)/C(=C\c2ccc(-c3cc([N+](=O)[O-])ccc3C)o2)C(=O)NC1=S	nt	nt	101.8*	nt
O=C1C=CC(=O)C(/C(=C/NCc2ccccc2)[N+](=O)[O-])=C1	nt	nt	104.0*	nt
CN(C)CCC(=O)c1cccs1	nt	nt	11.3	nt
O=C(O)c1ccccc1C(=O)N1CCN(c2cccc(Cl)c2)CC1	-0.7	-0.3	8.6	2.5
O=c1c2cccc3c(N4CCOCC4)ccc(c32)c2nc3ccccc3n12	-1.1	-3.8	4.2	4.6
O=C(Nc1ccc2oc(-c3ccccc3)nc2c1)c1ccc(-c2ccc([N+](=O)[O-])cc2)o1	nt	nt	100.7*	nt
Cc1ccc(C(C)C)c(OCC(=O)Nc2ccc(-c3nc4ncccc4o3)cc2)c1	nt	nt	5.6	nt
Cc1sc(NC(=O)NC2CCCCC2)nc1-c1ccccc1	nt	nt	-4.3	nt
NNC(=O)CSc1ccc2ccccc2n1	nt	nt	-1.6	nt
Cc1cc(OCC(=O)Nc2ccc(-c3nc4ncccc4o3)cc2)ccc1Cl	nt	nt	63.1*	nt
SMILES	MMP-13 inhibitor	JNK3 blocker	HePTP inh	HEK293 NFkB inh
C=C(C)CNC(=S)Nc1ccccn1	nt	nt	103.0*	nt
CCOC(=O)c1[nH]c2c(c1C)C(=O)CC(c1ccc(OC)c(OC)c1)C2 (centres undefined)	-0.4	nt	-12.5	20.0
O=C1NC(=S)S/C1=C/c1ccc(OCc2ccc(F)cc2)c(Br)c1	nt	nt	13.7	nt
COc1ccc(OC)c(NC(=O)[C@H]2CC=CC[C@H]2C(=O)O)c1	0.8	-8.8	7.8	18.5
COc1cc(/C=N/NC(=S)Cc2ccccc2)cc(OC)c1OC	nt	nt	103.9*	nt
CC(C)(C)C(=O)NNC(=O)c1cc(Cl)ccc1O	nt	nt	5.6	nt
O=C1/C(=C/c2ccc(I)o2)SC(=S)N1Cc1ccccc1	nt	nt	18.9	nt
CCOC(=O)c1ccc(-c2ccc(/C=C3/SC(=S)N(CC(=O)O)C3=O)o2)cc1	nt	nt	54.5*	nt
O=C(c1cccc([N+](=O)[O-])c1)c1ccc2c(c1)C(=O)NC2=O	nt	nt	104.2*	nt
N#Cc1c(N)nc(SCc2ccncc2)c(C#N)c1-c1cccs1	-5.7	20.5*	13.1	31.2
Cc1nnc(C)n1/N=C\c1cccc(Br)c1	nt	nt	-11.1	nt
Cc1ccc(-c2cc(C(=O)O)c3cc(Br)ccc3n2)o1	nt	nt	104.0*	nt
CCCCCCOc1ccc(C(CC(=O)O)C(N)=O)cc1 (centres undefined)	26.5*	-1.4	9.4	7.4
O=C(CN1C(=O)/C(=C/c2ccccc2)SC1=S)Nc1cccc(C(=O)O)c1	nt	nt	51.7*	nt
Cc1cc(C(=O)CN2C(=O)c3ccccc3S2(=O)=O)c(C)n1CC1CCCO1 (centres undefined)	2.1	-6.3	1.2	84.5*
Cc1ccc(-c2cc(C(=O)NC3=NCCS3)c3cc(Br)ccc3n2)o1	2.5	-3.2	15.9	9.2
O=C(Nc1ccc(Cl)cc1)Nc1nnc(C(c2ccccc2)c2ccccc2)s1	nt	nt	4.8	nt
CCOc1ccc(/C=N/NC(=O)c2ccc(C(=O)N/N=C/c3ccc(OCC)c(OC)c3)o2)cc1OC	nt	nt	-9.6	nt
COc1ccccc1N(CC(=O)NC(C)(C)C)S(=O)(=O)c1ccccc1	nt	nt	105.9*	nt
